Measurements collected from several papers.
Compare with care: the assays were run in different laboratories.
Target: Sodium-dependent noradrenaline transporter (SLC6A2, Homo sapiens, UniProt P23975)

SMILES | read-out | action | method | notes | quantity | value
Clc1ccc(C(c2ccc(Cl)cc2)c2nnnn2CCCCN2CCC(Cc3ccccc3)CC2)cc1 | transporter uptake | inhibitor | – | – | IC50 | 469 nM
CCN(CC)c1ccc(C2Nc3ccc(C(=O)c4ccccc4)cc3NC3=C2C(=O)CC(C)(C)C3)cc1 (stereo not drawn) | cell-free assay | – | radioligand | – | Ki | 4860 nM
O[C@@H]1[C@H](O)[C@@H]2C[C@@H]2[C@H]1n1cnc2c(NCCc3ccccc3)nc(C#Cc3ccccc3)nc21 | ligand displacement | – | radioligand | – | Ki | 2800 nM
OCCCN1CC[C@@H]2C[C@H]1c1cc(-c3ccc(C(F)(F)F)cc3)ccc12 | ligand displacement | – | radioligand | – | Ki | 405 nM
CCOC(=O)[C@@]12C[C@@H]1[C@@H](n1ccc3c(NC)nc(C#Cc4ccc(Cl)s4)nc31)[C@H](O)[C@@H]2O | transporter uptake | inhibitor | radiometric | – | IC50 | > 10000 nM
CCn1c(-c2nc3ccc(C(=O)N4CCCC(N)C4)cc3n2C)cc2ccccc21 (stereo not drawn) | transporter uptake | inhibitor | – | – | IC50 | 39800 nM
Clc1ccc(C(c2ccccc2)c2nnnn2CCCCN2CCC(CCc3ccccc3)CC2)cc1 (stereo not drawn) | transporter uptake | inhibitor | – | – | IC50 | 424 nM
CNc1nc(C#Cc2ccc(Cl)s2)nc2c1ncn2[C@H]1[C@H](O)[C@H](O)[C@]2(C(=O)OC)C[C@H]12 | ligand displacement | – | radioligand | cell membranes | Ki | > 10000 nM
Clc1ccc(C(c2ccccc2)c2nnnn2CCCN2CCC(Cc3ccccc3)CC2)cc1 (stereo not drawn) | transporter uptake | inhibitor | – | – | IC50 | 174 nM
CCCCN1CCC(COC(=O)c2ccc(N)c(OCF)c2)CC1 | cell-free assay | – | radioligand | – | Ki | 1400 nM
CCOC(=O)[C@@]12C[C@@H]1[C@@H](n1cnc3c(NC)nc(C#Cc4ccc(Cl)s4)nc31)[C@H](O)[C@@H]2O | ligand displacement | – | radioligand | cell membranes | Ki | > 8400 nM
CCC(C)C(=O)[C@]12C(=O)[C@](CC=C(C)C)(C[C@H](CC=C(C)C)[C@@]1(C)CCC=C(C)C)C(=O)C(CC=C(C)C)=C2O (stereo partly drawn) | ligand displacement | – | radioligand | cell membranes | Ki | 7320 nM
Clc1ccc(CC2CCN(CCCCn3nnnc3C(c3ccccc3)c3ccccc3)CC2)cc1Cl | transporter uptake | inhibitor | – | – | IC50 | 724 nM
CNC(=O)[C@@]12C[C@@H]1[C@@H](n1cnc3c(NCc4cccc(Cl)c4)nc(C#Cc4ccccc4)nc31)[C@H](O)[C@@H]2O | ligand displacement | – | radioligand | – | Ki | 3160 nM
CCn1c(-c2nc3cc(C(=O)N4CCC[C@@H](N)C4)cc(OC)c3n2C)cc2cccnc21 | transporter uptake | inhibitor | – | – | IC50 | 31600 nM
